Screening results: PubChem, several laboratories
Compounds with a hit are over-represented: about 4.3% of the library has one in this group of screens.
SMARCA2 activ – increases SMARCA2 function in MMTV reporter cells. activation, % at 9.1 µM. MG213 cells, MMTV-luciferase reporter, dexamethasone, overnight. hit rate 1% among 370,000; in the data active = activation above about 7.8%;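 note: 0% = vehicle wells and 100% = reference activator wells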
CR mimetic SO – lowers age-related superoxide in aged yeast cells. S. cerevisiae aged cells, superoxide DHE fluorescence; stronger effect = lower value. superoxide response (% of plate mean), % at 10 µM. hit rate 0.18% among 330,000;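 active = superoxide response under a set limit, about three screen SD below normal, cut at about 65% in these data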;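 note: yeast aged for seven days with compound at 30 °C before DHE staining; 100% = average MFI of all compound-treated wells on the plate with controls excluded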
AHR activator – human AHR activation; P35869; AHR-responsive luciferase reporter cells, luminescence; activation, % at 5 µM; hit rate 2.5% among 320,000; in the data active = activation above about 47%;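 note: 0% = vehicle wells and 100% = reference agonist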
SR-BI HDL uptake – blocks mouse SR-BI lipid uptake from DiI-HDL. ldlA[mSR-BI] CHO cells, DiI-HDL uptake fluorescence, 3 h. hit rate 0.96% among 320,000. inhibition, % at 12.5 µM;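 active = mean replicate inhibition of at least 70% and a set share of replicates each scoring 70 or more; inconclusive = meets just one of the two criteria; inactive = fails both criteria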;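 note: 0% = median of neutral control wells and 100% = median of positive control wells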
Lipid droplet – modulators of hepatic lipid droplet formation; AML12 mouse hepatocytes, oleate lipid droplets, BODIPY imaging; inhibition, % at 6.5 µM; hit rate 0.4% among 240,000;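 active = lipid droplet intensity inhibited by at least 50%, with more than 500 cells counted; inconclusive = wells with under 300 cells, treated as cytotoxic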
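Technique: fluorescence imaging, 20x objective, two fields per well / Assay system: AML12 hepatocytes (mouse) / Measure: % inhibition of lipid droplet signal / Doses: 6.5 µM single-point dosing / Incubation: overnight exposure / Reagent: 100 µM oleic acid challenge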
SR-BI uptake up – activators of SR-BI mediated HDL lipid uptake. CHO ldlA[mSR-BI] cells, DiI-HDL uptake fluorescence, 3 h; 100 = double the neutral-control signal. activation, % at 12.5 µM. hit rate 0.096% among 320,000;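 active = mean replicate activation of at least 60% and every replicate at or above 60%; inconclusive = mean or all-replicate condition met, but not both; inactive = mean below 60% and not all replicates reaching 60%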;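 note: 0% = median plate neutral-control signal and 100% = twice that signal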
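Assay system: CHO ldlA[mSR-BI] cells, LDL receptor-null, SR-BI overexpressing; medium: Ham's F12 with 0.5% BSA, HEPES 25 mM, pH 7.4; also added: DiI-HDL 10 µg/mL; timing: 3 h uptake period with compound, 37 °C; signal: DiI fluorescence, bottom read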
AHR act confirm – human AHR activation, confirmation; hit rate 87% among 2,300; AID 2845; activation, % at 9 µM; human cells, AHR-responsive luciferase reporter, luminescence; shares compounds with AHR activator; in the data active = activation above about 49%;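 note: HepG2 hepatoma cells carrying a DRE-driven firefly luciferase reporter; 0% = vehicle wells and 100% = reference agonist wells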
PXR act counter – counter-screen for AHR activators: human PXR activators | shares compounds with AHR activator | activation, % at 11.6 µM | hit rate 88% among 2,300 | cell-based PXR reporter, luciferase luminescence; in the data active = activation above about 11%;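 note: human hepatoma DPX-2 cells expressing full-length human PXR; 0% = DMSO and 100% = reference agonist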
Target sequence (O75469 whole entry, looked up): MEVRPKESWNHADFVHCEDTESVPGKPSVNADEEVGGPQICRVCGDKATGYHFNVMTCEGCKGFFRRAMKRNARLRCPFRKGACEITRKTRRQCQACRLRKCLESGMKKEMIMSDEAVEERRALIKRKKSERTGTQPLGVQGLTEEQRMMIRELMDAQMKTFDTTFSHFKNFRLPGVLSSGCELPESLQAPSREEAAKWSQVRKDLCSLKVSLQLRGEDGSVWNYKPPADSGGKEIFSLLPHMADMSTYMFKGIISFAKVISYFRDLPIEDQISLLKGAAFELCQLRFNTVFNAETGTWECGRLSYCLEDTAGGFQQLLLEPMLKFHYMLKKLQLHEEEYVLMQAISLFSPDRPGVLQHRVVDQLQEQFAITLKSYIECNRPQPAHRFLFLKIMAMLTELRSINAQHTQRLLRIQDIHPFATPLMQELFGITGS
Numbers without * were called inactive; ? = inconclusive; / = not tested or not shown.

SMILES	SMARCA2 activ	CR mimetic SO	AHR activator	SR-BI HDL uptake	Lipid droplet	SR-BI uptake up	AHR act confirm	PXR act counter
Cc1ccc(Nc2nc(-c3ccc(C)cc3)c(CC(=O)O)s2)cc1	1	112	85*	-17	33	17	9	8
C=CCN1C(=O)[C@H](CC(=O)N2CCN(C(=O)c3ccco3)CC2)[C@@]2(C(=O)OCC)CCCC=C12	0	/	/	/	/	/	/	/
CCOCCCn1c(=NC(C)=O)c(C#N)cc2c(=O)n3ccccc3nc21	-4	89	-4	-11	2	11	/	/
COc1ccc(NS(=O)(=O)c2ccc(C)c(C(=O)O)c2)cc1	0	98	-1	-17	/	17	/	/
COc1ccc(Cl)cc1S(=O)(=O)N1CCN=C1c1ccccc1	0	83	5	-9	23	9	/	/
NC1=NC(=O)/C(=C/c2cn(Cc3ccccc3)c3ccccc23)S1	-1	115	116*	5	6	-5	87*	25*
CS(=O)(=O)N1N=C(c2cccs2)CC1c1ccccc1 (stereo unspecified)	-2	99	3	7	4	-7	/	/
CCOC(=O)N1CCN(C(=O)CSc2nc3c([nH]c4ccccc43)c(=O)n2CC)CC1	1	90	101*	-18	-32	18	94*	54*
CC(=O)Nc1ccc(NC(=O)c2ccc3c(c2)CCN3S(C)(=O)=O)cc1	1	115	0	12	12	-12	/	/
COC(=O)C1CN(Cc2ccc(C)cc2)CCS(=O)(=O)N1Cc1cn(Cc2ccccc2)nn1 (stereo unspecified)	-1	/	/	/	/	/	/	/
Cc1cccc(NC(=O)c2cc(=O)[nH]c3ccccc23)c1	-1	107	89*	29	0	-29	90*	11*
Cc1nonc1CC(=O)NC1CC(C)(C)Cc2c1cnn2-c1ccc(F)cc1 (stereo unspecified)	-1	101	3	5	31	-5	/	/
Cc1ccc(O)c(NC(=O)c2cccc(NC(=O)c3ccco3)c2)c1	0	109	104*	8	-17	-8	129*	21*
CC(C)c1ccc(NC(=O)CCN2C(=O)[C@@H]3Cc4ccccc4CN3C2=O)cc1	-3	80	89*	-18	2	18	1	97*
CCCC(=O)Nc1nc(-c2ccc(OC)cc2)cs1	4	122	3	33	1	-33	/	/
S=C1SCN(Cc2ccccc2)CN1Cc1ccccc1	3	/	/	14	-8	-14	/	/
Cc1c(-c2ccn[nH]2)cc(NC(=O)c2ccc(Cl)cc2)c(=O)n1N	-2	99	86*	22	9	-22	105*	/
C[C@@H]1OC(C2CCCCC2)N(C)[C@H]2C[C@H]3c4cc(N5CCOCC5)ccc4CCN3C[C@@H]12 (stereo partly specified)	-2	/	/	/	/	/	/	/
COc1ccccc1Nc1cc(C(=O)NC2CCCC2)c2ccccc2n1	1	97	19	66	-10	-66	/	/
CC(=O)C1=C(C)N(Cc2ccc(F)cc2)C(=S)NC1c1ccc(Br)cc1 (stereo unspecified)	-4	/	/	/	/	/	/	/
CCN1CCc2nc3ccccc3c(C(=O)Nc3ccc(F)cc3)c2C1	-1	100	94*	/	-10	/	63*	26*
CC(=O)c1cc(O)c2ccccc2c1O	2	117	90*	12	-1	-12	118*	9
Cc1sc2nc(SCC(=O)NCc3cccs3)[nH]c(=O)c2c1C	1	115	21	-1	/	1	/	/
COc1cc(/C=N/NC(=O)c2cccc(NC(=O)c3ccccc3)c2)ccc1O	2	97	100*	33	-2	-33	88*	/
COc1cccc(-c2cccc3c4c([nH]c23)[C@@H]2C[C@H]3[C@@H](C(=O)N2CC4)[C@H](C)ON3C)c1	-4	/	/	/	/	/	/	/
SMILES	SMARCA2 activ	CR mimetic SO	AHR activator	SR-BI HDL uptake	Lipid droplet	SR-BI uptake up	AHR act confirm	PXR act counter
COc1cc(C#Cc2c(-c3cncn3C)n(C)c3ccc(-c4ccc5[nH]ccc5c4)cc23)cc(OC)c1	4	120	105*	6	/	-6	80*	28*
CCOc1ccccc1/C=N/Nc1ccccc1[N+](=O)[O-]	1	114	14	36	/	-36	/	/
Nc1c(C(=O)c2ccc(Cl)cc2)oc2ccccc12	5	109	113*	34	-3	-34	169*	16*
O=C(Nc1cccc(S(=O)(=O)N2CCCC2)c1)c1ccc2c(c1)OCO2	-2	106	88*	21	-2	-21	64*	209*
N=c1oc2ccc3ccccc3c2cc1-c1nc(-c2ccccc2)cs1	-1	94	15	-22	-9	22	/	/
CCc1ccc(NC2=CC(=O)CC(C)(C)C2)cc1	-1	104	8	-4	7	4	/	/
Cc1ccc(-c2cc(C(=O)N=Nc3c(O)[nH]c4ccccc34)[nH]n2)cc1C	-3	/	/	/	/	/	/	/
COc1ccc(NC(=O)Cn2nc(C(F)(F)F)c3c2CCCC3)cc1OC	-4	74	2	17	-2	-17	/	/
COC(=O)C[C@@H]1CC[C@@H]2[C@@H](COc3ccc(NC(=O)Nc4ccc(F)cc4)cc3C(=O)N2C)O1	-3	/	/	/	/	/	/	/
COc1cccc(-n2c(SCC(=O)Nc3cc(C)on3)nc3c([nH]c4ccccc43)c2=O)c1	-2	98	103*	37	-4	-37	103*	63*
Oc1ccc2ccccc2c1N=Nc1ccc(F)cc1	3	102	38	3	33	-3	/	/
COCc1cc(=O)n2[nH]c(-c3ccccc3)cc2n1	3	104	33	-19	/	19	/	/
COC(=O)[C@]1(Cc2ccccc2)NC=C(C(=O)c2ccccc2)[C@@H]1c1cccs1	-2	/	/	/	/	/	/	/
CCOc1ccc(-c2cc(C)n3nc(C(N)=O)cc3n2)cc1	-1	109	79*	-32	6	32	68*	/
c1coc(CNc2nc(-c3ccncc3)cs2)c1	2	92	-2	27	2	-27	/	/
N#C/C(=C1/CCCCCN1)c1nc2ccccc2[nH]1	4	96	115*	21	/	-21	144*	48*
COC(=O)c1cc2c(c3c4cc(F)ccc4n(S(=O)(=O)c4ccccc4)c13)C(=O)N(Cc1ccccc1)C2	4	/	/	/	/	/	/	/
O=C1c2ccccc2C(=O)N1OCCOCCOCCON1C(=O)c2ccccc2C1=O	-3	99	8	-18	12	18	/	/
Cc1ccc2nc(SCC(=O)Nc3ccc(F)c([N+](=O)[O-])c3)[nH]c2c1	1	123	99*	-9	-21	9	114*	27*
CC(/C=C/c1ccccc1)=N\Nc1nc(C)cc(C)n1	1	135	89*	/	-21	/	39	28*
FC(F)(F)c1cc(-c2ccc3c(c2)OCO3)nc(NCc2ccco2)n1	-2	91	91*	-1	/	1	75*	26*
